Screening data as filed in PubChem BioAssay.
Sampled rows, rich in hits. Any-hit rate of the full collection: about 1.8%.
Jurkat NFkB inh: inhibitors of the PMA/ionomycin-induced NF-kB reporter in Jurkat cells; PMA/ionomycin-induced NF-kB luciferase reporter, luminescence; inhibition, % at 4 µM; actives 0.53% (n = 330,000); AID 435003; in the data active = inhibition above about 50%
UPR CHOP act: apoptotic UPR (CHOP) activation; AID 449763; actives 0.34% (n = 330,000); CHO-CHOP luciferase reporter, luminescence; percent of tunicamycin response over DMSO baseline; activation, % at 10 µM;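 active = at 10 µM dose, activation of 40% or more, normalized to positive control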;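 also: 100% = tunicamycin at 10 µg/mL and 0% = DMSO alone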
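System: CHO-CHOP luciferase reporter cell line; amount: 500 cells/well; buffer or medium: F12 medium containing 10% fetal bovine serum; incubation: 6 h compound exposure at 37 °C after overnight seeding; measured by: luciferase luminescence after 10 min with Steady-Glo reagent; evaluation: % reporter activation, DMSO baseline versus tunicamycin full activation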
UPR XBP1 act: activators of adaptive arm of unfolded protein response (XBP1); actives 0.33% (n = 330,000); activation, % at 20 µM; CHO-XBP1 luciferase reporter, IRE1-XBP1 UPR activation, luminescence; percent of tunicamycin response, DMSO as zero;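 active = versus positive control, 20 µM dose yields 30% or more activation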;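 also: 100% = tunicamycin at 10 µg/mL and 0% = DMSO only wells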
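Material: CHO-XBP1 cells stably carrying IRE1-XBP1-driven luciferase reporter / Amount: 1000 cells per well / Compound: 20 µM, 1% DMSO / Times: 6 h treatment, 37 °C / Detection: luciferase luminescence / Measure: % activation of reporter signal versus tunicamycin and DMSO controls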
697 NFkB inh: lowers PMA/ionomycin-induced NF-kB signal in 697 B cells. 697 B-cell NF-kB luciferase reporter, 16 h. inhibition, % at 4 µM. actives 0.33% (n = 330,000); in the data active = inhibition above about 35%
CRFR2-BP antag: blocks CRF-induced signaling of the CRF-BP/CRF-R2 complex | HEK293 CRF-R2/CRF-BP, CRF-induced calcium fluorescence | AID 588475 | actives 0.59% (n = 350,000) | inhibition, % at 11.8 µM;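 active = inhibition of the ligand-induced calcium signal above about 50% at the single tested concentration, limit read from the data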
Jurkat NFkB conf: inhibitors of the PMA/ionomycin-induced NF-kB reporter in Jurkat cells, retest | shares compounds with Jurkat NFkB inh | Jurkat NF-kB luciferase, 16 h | inhibition, % at 4 µM | actives 27% (n = 2,700) | AID 435020;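 active = inhibition reaching about 45% at 4 µM in either replicate, limit read from the data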;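 also: plate controls were PMA/ionomycin stimulated DMSO wells for no effect and unstimulated DMSO wells for full effect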
The depositor's hits bear a star; . = no result shown.

SMILES	Jurkat NFkB inh	UPR CHOP act	UPR XBP1 act	697 NFkB inh	CRFR2-BP antag	Jurkat NFkB conf
O=C(NCc1csc(-c2cccs2)n1)c1cccc(Cl)c1	-4	0	0	-10	-1	.
Cc1cc(C(=O)N2CC=C(c3ccccc3)CC2)c2ccccc2n1	67*	1	-2	-16	2	45
CCOC(=O)C1=C(c2ccccc2)O/C(=C(/C#N)C(F)(F)F)S1	75*	54*	-2	-230	.	54*
Brc1ccccc1-c1nnc(CSc2nncn2-c2ccccc2)o1	-2	1	1	-11	40	.
CC(C)c1ccc(NC(=O)c2cccc(Br)c2)cc1	-234	4	5	-207	-6	-106
COc1ccccc1NC(=O)NNC(=O)c1ccncc1	.	.	.	.	-6	.
COc1cccc(-c2noc(-c3cccs3)n2)c1	-152	0	2	-249	-26	-123
CC(Oc1ccc(Cl)cc1Cl)c1nc(-c2ccc(NC(=O)c3ccncc3)cc2)no1 (centres undefined)	51*	9	7	-3	-62	57*
Cc1nc([N+](=O)[O-])c(Sc2nc3ccccc3[nH]2)n1Cc1ccccc1	13	5	-4	-17	-39	.
NC(=O)CSC1=N/C(=C\c2ccco2)C(=O)N1c1ccc(OC(F)F)cc1	12	-1	-2	16	6	.
O=C(Nc1cccc(Cl)c1)Nc1cccc(C(=O)O)c1	27	-6	-7	-41	1	.
CCOC(=O)c1c(C)[nH]c(C(=O)N/N=C/c2ccc(Br)cc2)c1C	79*	-1	9	-72	-57	46
CCc1nc(CN(C)C(=O)C2CCC(=O)N(Cc3cccc(F)c3)C2)no1 (centres undefined)	-4	-3	-6	-35	-5	.
Nc1ncnc2c1ncn2[C@@H]1O[C@H](CNCc2c(OCc3ccccc3F)ccc3ccccc23)[C@@H](O)[C@H]1O	-15	-1	1	-8	-27	.
O=C(Nc1ccc(Cl)cc1Cl)c1ccc2c(c1)OCCO2	-167	-1	-4	-241	-1	-95
Cc1ccc(S(=O)(=O)N2CCCCC2CCNC(=O)C(=O)NCCc2ccco2)cc1 (centres undefined)	60*	1	-2	-15	9	25
Cc1ccc(S(=O)(=O)CCC(=O)c2ccc(F)cc2)cc1	-3	3	-7	8	-13	.
COc1ccc(/C=C2\SC(=S)N(CCC(=O)NCCCn3ccnc3)C2=O)cc1	-22	-3	-3	-10	-10	.
COC(=O)c1ccc2c(c1)C(C)(C)C(/C=C/c1ccc(O)cc1)=[N+]2C	45	-11	-7	-66	-137	.
O=C(Nc1ccccc1C(F)(F)F)c1cc2ccccc2o1	-152	5	0	-189	0	-81
Cc1cc(NS(=O)(=O)c2ccc(NC(=O)COc3ccc(C#N)cc3)cc2)nc(C)n1	-5	1	-3	12	-1	.
CCCC(=O)NC(c1ccc(N(C)C)cc1)c1ccc2cccnc2c1O (centres undefined)	55*	16	14	-21	18	74*
O=C(NCc1ccccc1OC(F)(F)F)C1CCC(=O)N(CCCN2CCOCC2)C1 (centres undefined)	.	.	.	.	7	.
Cc1[nH]c(=O)nc(SCc2cccc(Cl)c2)c1C#N	0	2	-3	11	15	.
CC(C(=O)N1c2ccccc2CC1C)N1CCN(S(=O)(=O)c2ccccc2F)CC1 (centres undefined)	-8	-1	0	1	-7	.
SMILES	Jurkat NFkB inh	UPR CHOP act	UPR XBP1 act	697 NFkB inh	CRFR2-BP antag	Jurkat NFkB conf
O=C(Nc1cc(S(=O)(=O)N2CCOCC2)ccc1OCC(F)(F)F)C1=COCCO1	4	0	-1	-4	-6	.
N#CC1=C(N)Oc2c(ccc3cccnc23)C1c1ccccc1 (centres undefined)	66*	0	-2	-5	-18	32
OCCNc1nc(Nc2ccccc2)nc2ccccc12	-8	2	24	12	-7	.
CCOC(=O)c1[nH]c(C)c(C(=O)Nc2ccccc2F)c1C	52*	2	-1	-77	0	13
COc1ccc(C2=NOC(C(=O)NCc3ccc(F)cc3)C2)cc1OC (centres undefined)	78*	0	7	27	6	58*
CN=C1SC(CC(=O)Nc2ccccc2F)C(=O)N1C (centres undefined)	2	-1	0	10	-5	.
O=C(/C=C/c1ccccc1)c1ccccc1	-26	4	10	-2	2	.
CC(=O)OCC(=O)N1N=C(c2ccc3ccccc3c2)CC1c1ccccc1 (centres undefined)	-54	13	7	-39	3	.
CCc1c(C)nc(Nc2nc(C)c3cc(OC)ccc3n2)[nH]c1=O	-39	2	13	-6	2	.
Cc1nc2cc(NC(=O)Nc3cccc([N+](=O)[O-])c3)ccc2n1C	-166	1	1	-216	17	-118
CCCC(=O)NC(c1ccccc1Cl)c1ccc2cccnc2c1O (centres undefined)	63*	15	1	-5	-8	81*
C=CCNC(=O)c1cc(-c2ccc(Br)cc2)on1	-177	4	0	-116	7	-58
CNC(=O)C1CCN(S(=O)(=O)c2c(C)noc2/C=C/c2cccc(OC)c2)CC1	4	0	0	-7	7	.
Cc1cc(C)cc(NC(=O)c2ccc([N+](=O)[O-])o2)c1	87*	3	-5	25	12	48*
COc1ccccc1NC(=S)N(Cc1ccco1)Cc1cc2cc(C)c(C)cc2[nH]c1=O	67*	2	-1	-17	-9	5
Cc1cccc(N2CCN(S(=O)(=O)c3ccc4c(c3)C(C)(C)C(=O)N4C)CC2C)c1 (centres undefined)	3	0	-7	-6	22	.
O=C(Sc1cccc2cccnc12)c1ccc(F)cc1	101*	69*	-3	-151	.	60*
CCOc1ccc(CCNC(=O)CSc2nc3ncc(Cl)cc3[nH]2)cc1OCC	-10	1	1	-2	13	.
CCOC(=O)c1c(C)[nH]c(C(=O)OCc2ccccc2F)c1C	-166	7	8	-196	-6	-115
Nc1c(C(=O)Nc2ccc3c(c2)OCCO3)nnn1Cc1ccc(Br)cc1	-200	8	9	-190	-7	-112
CCOC(=O)c1[nH]c(C)c(C(=O)OCC(=O)NC(C)c2ccc(F)cc2)c1C (centres undefined)	60*	11	3	-69	6	51*
CCOC(=O)c1ccc(NC(=O)c2ccccc2[N+](=O)[O-])cc1	-39	6	-2	-42	20	.
O=C(Nc1ccc(OC(F)F)c(Cl)c1)c1ccccn1	-176	1	-3	-160	-3	-96
Cc1cccc(C(=O)N[C@H](C(=O)Nc2nc3ccccc3[nH]2)C(C)C)c1	60*	-1	14	-10	-23	37
